Test results taken from ChEMBL document CHEMBL1144871, “Synthesis of substituted 6-anilinouracils and their inhibition of DNA polymerase IIIC and Gram-positive bacterial growth” (J Med Chem, 2003).
Converted amounts (≈) assume the structure as drawn.

How the values were obtained:
Bacillus subtilis = assay: Antibacterial activity against Bacillus subtilis was determined; format: functional
[1] = biological target: DNA polymerase III PolC-type (Bacillus subtilis (strain 168), UniProt P13267); assay: Inhibitory activity against DNA polymerase IIIC from Bacillus subtilis was determined
Sequence of DNA polymerase III PolC-type (P13267 whole entry, the tested form may be a part): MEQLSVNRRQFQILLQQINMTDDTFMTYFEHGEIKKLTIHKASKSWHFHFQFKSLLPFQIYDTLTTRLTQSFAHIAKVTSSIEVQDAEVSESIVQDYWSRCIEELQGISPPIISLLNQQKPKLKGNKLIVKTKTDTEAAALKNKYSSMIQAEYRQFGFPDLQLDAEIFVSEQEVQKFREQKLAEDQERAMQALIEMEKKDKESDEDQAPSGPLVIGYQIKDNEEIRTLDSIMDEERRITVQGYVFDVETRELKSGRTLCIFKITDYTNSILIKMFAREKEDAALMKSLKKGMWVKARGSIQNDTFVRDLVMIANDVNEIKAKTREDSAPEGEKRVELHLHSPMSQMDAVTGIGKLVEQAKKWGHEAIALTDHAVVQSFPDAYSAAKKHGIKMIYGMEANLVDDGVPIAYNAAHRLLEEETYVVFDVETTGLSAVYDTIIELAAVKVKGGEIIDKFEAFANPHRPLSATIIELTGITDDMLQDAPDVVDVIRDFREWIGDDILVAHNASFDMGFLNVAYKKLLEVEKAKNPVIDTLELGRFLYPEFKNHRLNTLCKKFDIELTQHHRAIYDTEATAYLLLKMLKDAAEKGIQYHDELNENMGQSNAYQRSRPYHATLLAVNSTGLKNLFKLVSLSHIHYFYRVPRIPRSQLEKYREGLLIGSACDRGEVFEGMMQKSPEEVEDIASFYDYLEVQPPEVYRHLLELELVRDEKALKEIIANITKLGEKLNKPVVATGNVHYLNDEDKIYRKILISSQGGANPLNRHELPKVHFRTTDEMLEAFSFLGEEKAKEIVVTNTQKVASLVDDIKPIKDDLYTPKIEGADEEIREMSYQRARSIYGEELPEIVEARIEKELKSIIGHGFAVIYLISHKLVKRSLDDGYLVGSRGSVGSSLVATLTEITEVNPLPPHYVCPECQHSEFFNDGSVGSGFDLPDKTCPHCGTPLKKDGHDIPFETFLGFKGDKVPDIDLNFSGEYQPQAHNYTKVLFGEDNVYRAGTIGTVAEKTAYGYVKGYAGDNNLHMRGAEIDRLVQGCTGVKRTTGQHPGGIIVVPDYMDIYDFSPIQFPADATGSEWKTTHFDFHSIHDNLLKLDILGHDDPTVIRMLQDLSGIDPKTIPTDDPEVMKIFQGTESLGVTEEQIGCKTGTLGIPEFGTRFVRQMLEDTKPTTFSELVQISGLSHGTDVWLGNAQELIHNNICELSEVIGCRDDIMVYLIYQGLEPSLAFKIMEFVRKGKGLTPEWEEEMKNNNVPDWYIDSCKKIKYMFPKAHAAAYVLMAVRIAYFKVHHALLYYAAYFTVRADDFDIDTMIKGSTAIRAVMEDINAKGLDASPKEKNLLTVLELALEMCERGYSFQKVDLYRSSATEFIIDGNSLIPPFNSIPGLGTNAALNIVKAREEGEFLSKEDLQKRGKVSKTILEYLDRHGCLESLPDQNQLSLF
Procedure, shortened: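 Homogeneous recombinant B. subtilis pol IIIC, 0.025-0.06 units, added to buffered Mg²⁺/DTT/glycerol mix with dATP, dCTP, dTTP, [³H]dTTP and activated calf thymus DNA, no dGTP ("truncated" assay). Compound serial dilutions in DMSO added before enzyme. 10 min at 30 °C, TCA-pyrophosphate stop, acid-precipitated DNA filtered and scintillation counted. Apparent Ki read directly; duplicates.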

Enterococcus faecalis [2] = assay: Antibacterial activity against Enterococcus faecalis was determined; format: functional
Procedure, shortened: (§1)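 MIC by broth microdilution. Log-phase cultures in Luria broth, seeded at (3-7) × 10⁵ CFU/mL stocks. Compound from DMSO stock, 2-fold serial dilutions giving five concentrations from 20 to 1.25 µg/mL, final 1% DMSO, with untreated and DMSO controls. Duplicate assays, 37 °C for 16 to 24 h, growth read as OD 600 nm. MIC is the averaged lowest concentration preventing growth.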

Enterococcus faecalis [3] = assay: Antibacterial activity against vancomycin-resistant strain of Enterococcus faecalis(VRE) was determined; format: functional; procedure, shortened: as §1
Enterococcus faecium = assay: Antibacterial activity against Enterococcus faecium was determined; format: functional, enterococcus fecium
Procedure, shortened: (§2)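 Broth microdilution MIC. Log-phase cultures grown in Luria broth; wells seeded from stocks at (3-7) × 10⁵ CFU/mL. DMSO stocks diluted 2-fold to five concentrations, 20 to 1.25 µg/mL, plus untreated control; 1% DMSO final in all wells. Duplicate assays, 37 °C for 16 to 24 h, growth read as OD600. MIC taken as lowest concentration preventing growth, averaged.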

Escherichia coli = assay: Antibacterial activity against Escherichia coli was determined; format: functional; procedure, shortened: as §2
Staphylococcus aureus [4] = assay: Antibacterial activity against Staphylococcus aureus was determined; format: functional
Staphylococcus aureus [5] = assay: Antibacterial activity against Staphylococcus aureus(smith) was determined; format: functional
Staphylococcus aureus [6] = assay: Antibacterial activity against methicillin-resistant strain of Staphylococcus aureus(MRSA B42876) was determined; format: functional; procedure, shortened: as §1

| SMILES | MIC (Bacillus subtilis) [µg/mL] | Ki [1] [nM] | MIC (Enterococcus faecalis [2]) [µg/mL] | MIC (Enterococcus faecalis [3]) [µg/mL] | MIC (Enterococcus faecium) [µg/mL] | MIC (Escherichia coli) [µg/mL] | MIC (Staphylococcus aureus [4]) [µg/mL] | MIC (Staphylococcus aureus [5]) [µg/mL] | MIC (Staphylococcus aureus [6]) [µg/mL] |
| --- | --- | --- | --- | --- | --- | --- | --- | --- | --- |
| CCc1cc(Nc2cc(=O)n(CCCCN3CCC(O)(c4ccccc4)CC3)c(=O)[nH]2)ccc1C | 20 (≈ 42 µM) | 67 | 20 (≈ 42 µM) | 10 (≈ 21 µM) | 10 (≈ 21 µM) | > 20 | 20 (≈ 42 µM) | 20 (≈ 42 µM) | 20 (≈ 42 µM) |
| COCCCCn1c(=O)cc(Nc2ccc(C)c(C(C)O)c2)[nH]c1=O (stereo not drawn) | > 20 | 2100 | > 20 |  | > 20 | > 20 | > 20 | > 20 |  |
| CCc1cc(Nc2cc(=O)n(CCCCN3CCCCC3)c(=O)[nH]2)ccc1C | 10 (≈ 26 µM) | 28 | 20 (≈ 52 µM) | 10 (≈ 26 µM) | 20 (≈ 52 µM) | > 20 | 20 (≈ 52 µM) | 40 (≈ 104 µM) | 40 (≈ 104 µM) |
| CN[C@H](CC(C)C)C(=O)N[C@H]1C(=O)N[C@@H](CC(N)=O)C(=O)N[C@H]2C(=O)N[C@H]3C(=O)N[C@H](C(=O)N[C@H](C(=O)O)c4cc(O)cc(O)c4-c4cc3ccc4O)[C@H](O)c3ccc(c(Cl)c3)Oc3cc2cc(c3O[C@@H]2O[C@H](CO)[C@@H](O)[C@H](O)[C@H]2O[C@H]2C[C@](C)(N)[C@H](O)[C@H](C)O2)Oc2ccc(cc2Cl)[C@H]1O [VANCOMYCIN] |  |  |  | > 20 |  | > 20 |  |  |  |
| COCCCCn1c(=O)cc(NCc2ccc(Cl)c(Cl)c2)[nH]c1=O | 3.75 (≈ 10.1 µM) | 80 | 5 (≈ 13.4 µM) | 5 (≈ 13.4 µM) | 5 (≈ 13.4 µM) | > 20 | 10 (≈ 26.9 µM) | 5 (≈ 13.4 µM) | 20 (≈ 53.7 µM) |
| CCc1cc(Nc2cc(=O)n(CCCCN3CCN(c4ccc(F)cc4)CC3)c(=O)[nH]2)ccc1C |  |  | 10 (≈ 20.9 µM) | 5 (≈ 10.4 µM) | 5 (≈ 10.4 µM) | > 20 | 10 (≈ 20.9 µM) |  | 20 (≈ 41.7 µM) |
| CCc1cc(Nc2cc(=O)n(CCCCI)c(=O)[nH]2)ccc1C | > 20 | 140 | > 20 |  | > 20 | > 20 | > 20 | > 20 |  |
| COCCCCn1c(=O)cc(Nc2ccc(C)c(C(C)=O)c2)[nH]c1=O | > 20 | 3260 | > 20 |  | > 20 | > 20 | > 20 | > 20 |  |
| COCCCCn1c(=O)cc(Nc2ccc(C)c(C(C)Cl)c2)[nH]c1=O (stereo not drawn) | > 20 | 6470 | > 20 |  | > 20 | > 20 | > 20 | > 20 |  |
| CCc1cc(Nc2cc(=O)n(CCCCN3CCN(C(=O)c4ccco4)CC3)c(=O)[nH]2)ccc1C |  |  | 5 (≈ 10.4 µM) | 10 (≈ 20.9 µM) | 10 (≈ 20.9 µM) | > 20 |  | 5 (≈ 10.4 µM) | 20 (≈ 41.7 µM) |
| CCOC(=O)CC1CN(CCCCn2c(=O)cc(Nc3ccc(C)c(CC)c3)[nH]c2=O)CCO1 (stereo not drawn) | 5 (≈ 10.6 µM) | 26 | > 20 |  | 10 (≈ 21.2 µM) | > 20 | 20 (≈ 42.3 µM) | 20 (≈ 42.3 µM) | 20 (≈ 42.3 µM) |
| O=C(O)c1cn(C2CC2)c2cc(N3CCNCC3)c(F)cc2c1=O [CIPROFLOXACIN] |  |  |  | 20 (≈ 60.4 µM) |  | 0.313 (≈ 0.945 µM) |  |  |  |
| COCCCCn1c(=O)cc(Nc2ccc(C)c(Br)c2)[nH]c1=O | 2.5 (≈ 6.54 µM) | 129 | 5 (≈ 13.1 µM) | 2.5 (≈ 6.54 µM) | 5 (≈ 13.1 µM) | > 20 | 5 (≈ 13.1 µM) | 2.5 (≈ 6.54 µM) | 5 (≈ 13.1 µM) |
| CCc1cc(Nc2cc(=O)n(CCCCN3CCN(c4ncccn4)CC3)c(=O)[nH]2)ccc1C |  |  | 5 (≈ 10.8 µM) | 5 (≈ 10.8 µM) | 5 (≈ 10.8 µM) | > 20 |  | 10 (≈ 21.6 µM) | 10 (≈ 21.6 µM) |
| CCc1cc(Nc2cc(=O)n(CCCCN3CCSCC3)c(=O)[nH]2)ccc1C |  |  | 5 (≈ 12.4 µM) | 5 (≈ 12.4 µM) | 5 (≈ 12.4 µM) | > 20 | 20 (≈ 49.7 µM) |  | 20 (≈ 49.7 µM) |
| CCc1cc(Nc2cc(=O)n(CCCCN)c(=O)[nH]2)ccc1C.Cl |  | 62 |  |  |  | > 20 |  |  |  |
| CCc1cc(Nc2cc(=O)n(CCCCOC)c(=O)[nH]2)ccc1C |  | 88 |  | 2.5 (≈ 7.54 µM) |  | > 20 |  |  |  |
| COCCCCn1c(=O)cc(Nc2ccc(C)c(CO)c2)[nH]c1=O | > 20 | 20000 | > 20 |  | > 20 | > 20 | > 20 | > 20 |  |

| SMILES | MIC (Bacillus subtilis) [µg/mL] | Ki [1] [nM] | MIC (Enterococcus faecalis [2]) [µg/mL] | MIC (Enterococcus faecalis [3]) [µg/mL] | MIC (Enterococcus faecium) [µg/mL] | MIC (Escherichia coli) [µg/mL] | MIC (Staphylococcus aureus [4]) [µg/mL] | MIC (Staphylococcus aureus [5]) [µg/mL] | MIC (Staphylococcus aureus [6]) [µg/mL] |
| --- | --- | --- | --- | --- | --- | --- | --- | --- | --- |
| CCc1cc(Nc2cc(=O)n(CCCCN3CCC(O)(c4ccc(Cl)c(C(F)(F)F)c4)CC3)c(=O)[nH]2)ccc1C |  |  |  | 2.5 (≈ 4.32 µM) | 2.5 (≈ 4.32 µM) | > 20 |  |  |  |
| CCc1cc(Nc2cc(=O)n(CCCCN3CCC(O)(c4ccc(Cl)cc4)CC3)c(=O)[nH]2)ccc1C |  |  | 5 (≈ 9.78 µM) | 10 (≈ 19.6 µM) | 5 (≈ 9.78 µM) | > 20 |  | 5 (≈ 9.78 µM) | 5 (≈ 9.78 µM) |
| COCCCCn1c(=O)cc(Nc2ccc(C)c(CS)c2)[nH]c1=O | > 20 | 180 | > 20 |  | > 20 | > 20 | > 20 | > 20 |  |
| COCCCCn1c(=O)cc(Nc2ccc(C)c(CC#N)c2)[nH]c1=O | 20 (≈ 58.4 µM) | 1020 | > 20 |  | 20 (≈ 58.4 µM) | > 20 | > 20 | 20 (≈ 58.4 µM) |  |
| CCOC1CN(CCCCn2c(=O)cc(Nc3ccc(C)c(CC)c3)[nH]c2=O)CCO1 (stereo not drawn) | 2.5 (≈ 5.81 µM) | 43 | 10 (≈ 23.2 µM) | 10 (≈ 23.2 µM) | 20 (≈ 46.5 µM) | > 20 | 10 (≈ 23.2 µM) | 20 (≈ 46.5 µM) | 20 (≈ 46.5 µM) |
| Cc1ccc(Nc2cc(=O)n(CCCCO)c(=O)[nH]2)cc1I | 5 (≈ 12 µM) | 67 | 5 (≈ 12 µM) | 2.5 (≈ 6.02 µM) | 5 (≈ 12 µM) | > 20 | 10 (≈ 24.1 µM) | 5 (≈ 12 µM) | 5 (≈ 12 µM) |
| CCc1cc(Nc2cc(=O)n(CCCCN3CCNCC3)c(=O)[nH]2)ccc1C.Cl.Cl | 20 | 30 | > 20 |  | > 20 | > 20 | > 20 | > 20 |  |
| C=C(C)c1cc(Nc2cc(=O)n(CCCCOC)c(=O)[nH]2)ccc1C | 2.5 (≈ 7.28 µM) | 565 | 20 (≈ 58.2 µM) | 20 (≈ 58.2 µM) | 20 (≈ 58.2 µM) | > 20 | 20 (≈ 58.2 µM) | 10 (≈ 29.1 µM) | > 20 |
| COCCCCn1c(=O)cc(Nc2ccc(C)c(C)c2)[nH]c1=O | 2.5 (≈ 7.88 µM) | 550 | 10 (≈ 31.5 µM) | 10 (≈ 31.5 µM) | 20 (≈ 63 µM) | > 20 | 20 (≈ 63 µM) | 10 (≈ 31.5 µM) | 10 (≈ 31.5 µM) |
| COCCCCn1c(=O)cc(Nc2ccc(C)c(I)c2)[nH]c1=O | 5 (≈ 11.6 µM) | 310 | 10 (≈ 23.3 µM) | 5 (≈ 11.6 µM) | 10 (≈ 23.3 µM) | > 20 | 10 (≈ 23.3 µM) | 5 (≈ 11.6 µM) | 5 (≈ 11.6 µM) |
| CCc1cc(Nc2cc(=O)n(CCCCO)c(=O)[nH]2)ccc1C |  | 63 |  | 2.5 (≈ 7.88 µM) | 2.5 (≈ 7.88 µM) | > 20 |  |  |  |
| COCCCCn1c(=O)cc(Nc2ccc(C)c(Cl)c2)[nH]c1=O | < 1.25 | 42 | 5 (≈ 14.8 µM) | 5 (≈ 14.8 µM) | 5 (≈ 14.8 µM) | > 20 | 10 (≈ 29.6 µM) | 5 (≈ 14.8 µM) | > 20 |
| C=Cc1cc(Nc2cc(=O)n(CCCCOC)c(=O)[nH]2)ccc1C | < 1.25 | 560 | 10 (≈ 30.4 µM) | 10 (≈ 30.4 µM) | 5 (≈ 15.2 µM) | > 20 | 5 (≈ 15.2 µM) | 5 (≈ 15.2 µM) | 10 (≈ 30.4 µM) |
| CCc1cc(Nc2cc(=O)n(CCCCN3CCOCC3)c(=O)[nH]2)ccc1C |  |  |  |  |  | > 20 |  |  |  |
| COCCCCn1c(=O)cc(Nc2ccc(C)c(CCl)c2)[nH]c1=O | 5 (≈ 14.2 µM) | 40 | > 20 |  | > 20 | > 20 | 20 (≈ 56.8 µM) | 20 (≈ 56.8 µM) | 20 (≈ 56.8 µM) |
| CCc1cc(Nc2cc(=O)n(CCCCN=[N+]=[N-])c(=O)[nH]2)ccc1C | < 1.25 | 120 | 5 (≈ 14.6 µM) | 2.5 (≈ 7.3 µM) | < 1.25 | > 20 | 2.5 (≈ 7.3 µM) | 2.5 (≈ 7.3 µM) | > 20 |
| COCCCCn1c(=O)cc(Nc2ccc(C)c(CSC#N)c2)[nH]c1=O | > 20 | 60 | > 20 |  | > 20 | > 20 | > 20 | > 20 |  |
| CCc1cc(Nc2cc(=O)n(CCCCN3CCN(Cc4ccccc4)CC3)c(=O)[nH]2)ccc1C | 20 (≈ 42 µM) | 22 | 10 (≈ 21 µM) | 5 (≈ 10.5 µM) | 10 (≈ 21 µM) | > 20 | 20 (≈ 42 µM) | 10 (≈ 21 µM) | 10 (≈ 21 µM) |
